Results of several laboratories.
Target: Vascular endothelial growth factor receptor 2 (KDR, Homo sapiens, UniProt P35968)

SMILES | read-out | method | concentration | remaining binding
F[C@@H]1CCN(c2nccc(-c3cnn4ncccc34)n2)C1 | binding |  | 1 µM | 100%
O=C(NCC1CCOCC1)c1n[nH]cc1NC(=O)c1c(F)cccc1F | binding | competition with immobilised ligand | 1 µM | 82%
Cc1cnc(Nc2ccc(C(=O)N3CCC(N4CCCC4)CC3)cc2)nc1-c1cc2ccccc2s1 | binding | competition with immobilised ligand | 1 µM | 4.3%
COCCOc1nc(-c2ccc(Cl)nc2)nc2c1CN(C(=O)c1ncn3ccccc13)CC2 | cell-free assay | competition with immobilised ligand | 0.1 µM | 100%
C[C@H]1CCN(c2nccc(-c3cnn4ncccc34)n2)C1 | binding |  | 1 µM | 92%
CCCOc1ccc([C@@H]2[C@@H](C(=O)O)[C@H](c3ccc4c(c3)OCO4)CN2CC(=O)Nc2c(CC)cccc2CC)cc1 | cell-free assay | competition with immobilised ligand | 1 µM | 72%
CNC(=O)[C@@H]1CC[C@@H](n2c(-c3ccc4cnccc4c3)nc3ccc(C(=O)NCc4cccc(C(N)=O)c4)cc32)C1 | binding | competition with immobilised ligand | 1 µM | 69%
c1cncc(-c2cccc(Nc3nccc(NC4CCCCC4)n3)c2)c1 | binding | competition with immobilised ligand | 10 µM | 69%
O=C(NCCCC1CCCCC1)c1ccc(CNC(=O)c2cnn(-c3ccccc3)c2C(F)(F)F)cc1 | cell-free assay | competition with immobilised ligand | 0.1 µM | 97%
FC(F)(F)Oc1cccc(-c2cnc3ccc(-c4ccncc4)nn23)c1 | cell-free assay | competition with immobilised ligand | 5 µM | 18%
c1cnn2ncc(-c3ccnc(N4CCC45COC5)n3)c2c1 | binding |  | 1 µM | 67%
O=C(c1ccc(Nc2nccc(-c3cc4ccccc4s3)n2)cc1)N1CCC(N2CCCC2)CC1 | binding | competition with immobilised ligand | 1 µM | 47%
CC(C)(C)c1ccc(-c2nc(CBr)nn2-c2cccc(O)c2)cc1 | cell-free assay | competition with immobilised ligand | 10 µM | 83%
CCC(=O)N[C@@H]1CC[C@H](C(=O)N(C)c2ccc(-c3nc4ccccc4o3)cc2)C1 | cell-free assay | competition with immobilised ligand | 1 µM | 77%
COc1cnc(Nc2cccc(S(N)(=O)=O)c2)nc1N1CCN(c2ccccc2)C(=O)C1 | binding | competition with immobilised ligand | 1 µM | 100%
O=C(c1ccc(Nc2ncc(Cl)c(-c3ccc(Cl)s3)n2)cc1)N1CCC(N2CCCC2)CC1 | binding | competition with immobilised ligand | 1 µM | 2.2%
C[C@@H]1CN(c2ccc3ncc(-c4ccc5[nH]nc(C6CC6)c5c4)n3n2)C[C@H](C)O1 | binding | competition with immobilised ligand | 0.5 µM | 100%
CN(C)C(=O)Cn1cc(-c2nc(C3(c4ccc(-c5cnc(N)nc5)cc4)CC3)no2)cn1 | cell-free assay | competition with immobilised ligand | 1 µM | 70%
COc1ncc2cc3ccccc3nc2c1C#N | cell-free assay | competition with immobilised ligand | 5 µM | 100%
CC1CCCN1c1nccc(-c2cnn3ncccc23)n1 (stereo not shown) | binding |  | 1 µM | 100%
CC(C)CC(=O)N1CCc2nc(-c3ccc(Br)cc3)nc(N(C)Cc3ccccc3)c2C1 | cell-free assay | competition with immobilised ligand | 0.1 µM | 100%
N[C@@H]1CCN(c2nccc(-c3cnn4ncccc34)n2)C1 | binding |  | 1 µM | 100%
N#Cc1ccccc1CSc1nnc2c(n1)[nH]c1ccccc12 | binding | competition with immobilised ligand | 10 µM | 95%
CO[C@@H](C)c1c(Nc2ccc([C@@H](N(C)C(=O)C3CCS(=O)(=O)CC3)C(F)(F)F)cc2)cnc2cc(Cl)nn12 | cell-free assay | competition with immobilised ligand | 1 µM | 95%
CN(C)c1nccc(-c2cnc3ncccn23)n1 | binding |  | 1 µM | 90%
